Assay results taken from paper PMC10549236 (RSC Chemical Biology, 2023).

How the values were obtained:
[1] = system: P. aeruginosa QS system; conditions: cited from earlier work
[2] = system: P. aeruginosa; test: Bacterial viability assay; type: cell-based, Pseudomonas aeruginosa
Method in brief: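 Broth dilution in 96-well plates. Test compound at 0.5–6 μg mL−1 in 0.5 μg mL−1 steps was mixed 1:1 by volume with log-phase P. aeruginosa at 10^6 CFU mL−1 and incubated at 37 °C for 22–24 h. Growth was read as OD600, with wells in duplicate.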

[3] = system: P. aeruginosa biofilm; test: Biofilm inhibition assay; type: cell-based, Pseudomonas aeruginosa; conditions: 0.08 μM, 48 h, static, versus negative control
[4] = system: P. aeruginosa established biofilms; test: Biofilm eradication assay; type: cell-based, Pseudomonas aeruginosa; conditions: 40 μM, third day, 48 h-old biofilm, control = 100%
Method in brief: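 P. aeruginosa was grown in M9 in 6-well plates at 37 °C for 48 h to form mature biofilm. Test compound was then added at 10, 20 or 40 μM and culture continued 2 or 3 days. Wells were PBS-washed ×3, dried, stained with 0.1% crystal violet for 15 min, rinsed, solubilised in 30% acetic acid and read at A595. Untreated was set to 100%; triplicates.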

[5] = system: pyocyanin; test: Pyocyanin secretion assay; type: cell-based, Pseudomonas aeruginosa; conditions: 0.08 μM, 20 h
Method in brief: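 P. aeruginosa was cultured with 0.08 μM test compound at 37 °C for about 20 h to OD600 2. Pigment was extracted from about 10 mL of supernatant with chloroform, back-extracted into 0.2 M HCl, and pyocyanin read at A520.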

[6] = system: P. aeruginosa PAO1; test: Mouse wound infection model; type: in vivo; conditions: 2 mg kg^−1 topical twice daily, 48 h post-infection
Method in brief: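 Female BALB/c mice (6–8 weeks, 18–22 g, n = 5 per group) had hair removed and a ~2 mm × 2 mm excisional flank wound made. The wound received ~5 × 10^8 CFU of PBS-washed static overnight PAO1 in 10 μL. Test compound at 2 mg kg−1 in cream was applied topically twice daily; vehicle cream served as control. At 48 h post-infection lesions were excised, homogenised and serially diluted for CFU.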

[7] = system: hitAB gene knockout P. aeruginosa mutant (ΔhitAB); test: Gallium uptake assay by ICP-MS, ΔhitAB mutant; type: cell-based, Pseudomonas aeruginosa; conditions: 0.16 μM, ICP-MS over time
Method in brief: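 Wild-type and ΔhitAB P. aeruginosa overnight cultures were diluted to OD600 0.1 with 0.16 μM test compound. 5 mL aliquots were taken hourly up to 5 h. Pellets were washed ×3 in PBS with 1 mM EDTA, digested in 70% nitric acid at 60 °C for 2 h, diluted to 2% HNO3 and analysed for gallium by ICP-MS.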

In the case of `O=c1cc(-c2ccccc2)oc2cc(O)c(O)c(O)c12` [Baicalein], the “Activity against P. aeruginosa QS system” value [1] is listed as “antagonists against P. aeruginosa QS system”.

In the case of `O=c1cc(-c2ccccc2)oc2cc(O)cc(O)c12` [Chrysin], the “Activity against P. aeruginosa QS system” value [1] is given as “antagonists against P. aeruginosa QS system”.

For `O=[N+]([O-])[O-].O=[N+]([O-])[O-].O=[N+]([O-])[O-].[Ga+3]` [Ga(NO3)3], the IC50 [2] was 3.11 µg/mL, the “Reduction of biofilm formation” value [3] was “approximately 50%” and the Biofilms remained [4] was 30%. The “Decrease in pyocyanin secretion” value [5] was 47%, the “Lower number of CFU of P. aeruginosa compared to the control group” value [6] was 2 log and the “Gallium uptake rate of ΔhitAB mutant compared to WT” value [7] was “significantly abrogated”.

In the case of `O=C1C[C@@H](c2ccc(O)cc2)Oc2cc(O)cc(O)c21` [Naringenin], the “Activity against P. aeruginosa QS system” value [1] is given as “antagonists against P. aeruginosa QS system”.
